Assay results: ChEMBL document CHEMBL2016534 (ACS Med Chem Lett, 2011)
Active and inactive are the calls of the source. The rule behind the calls is not given here.

Assays:
[1] = biological target: T1, Phosphatidylinositol 4,5-bisphosphate 3-kinase catalytic subunit alpha isoform (Homo sapiens, UniProt P42336); assay: Inhibition of PI3Kalpha-mediated AKT phosphorylation at S473 by cell based assay
[2] = biological target: T2, Serine/threonine-protein kinase mTOR (Homo sapiens, UniProt P42345); assay: Inhibition of mTOR
[3] = biological target: T1, Phosphatidylinositol 4,5-bisphosphate 3-kinase catalytic subunit alpha isoform; assay: Inhibition of PI3Kalpha
[4] = Metabolic stability in human liver microsomes assessed as extraction ratio; type: ADME, Microsome; conditions: read-out: ERH
Outline: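 Human liver microsome CLint scaled up with liver physiology parameters (mg HLM/g liver, g liver/kg body weight) to mL/min/kg. Predicted hepatic clearance (CLH, mL/min/kg) then calculated by the well-stirred model. Extraction ratio taken as predicted CLH divided by hepatic blood flow (QH).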

NCI-H1650 = assay: Cytotoxicity against PTEN deficient human NCI-H1650 cells by MTT assay; type: functional, cell-based
NCI-H460 = assay: Cytotoxicity against human NCI-H460 cells harboring PI3KCA mutation by MTT assay; type: functional, cell-based
[5] = biological target: T3, Phosphatidylinositol 4,5-bisphosphate 3-kinase catalytic subunit delta isoform (Homo sapiens) (UniProt O00329); assay: Inhibition of PI3Kdelta
T3 sequence (whole entry): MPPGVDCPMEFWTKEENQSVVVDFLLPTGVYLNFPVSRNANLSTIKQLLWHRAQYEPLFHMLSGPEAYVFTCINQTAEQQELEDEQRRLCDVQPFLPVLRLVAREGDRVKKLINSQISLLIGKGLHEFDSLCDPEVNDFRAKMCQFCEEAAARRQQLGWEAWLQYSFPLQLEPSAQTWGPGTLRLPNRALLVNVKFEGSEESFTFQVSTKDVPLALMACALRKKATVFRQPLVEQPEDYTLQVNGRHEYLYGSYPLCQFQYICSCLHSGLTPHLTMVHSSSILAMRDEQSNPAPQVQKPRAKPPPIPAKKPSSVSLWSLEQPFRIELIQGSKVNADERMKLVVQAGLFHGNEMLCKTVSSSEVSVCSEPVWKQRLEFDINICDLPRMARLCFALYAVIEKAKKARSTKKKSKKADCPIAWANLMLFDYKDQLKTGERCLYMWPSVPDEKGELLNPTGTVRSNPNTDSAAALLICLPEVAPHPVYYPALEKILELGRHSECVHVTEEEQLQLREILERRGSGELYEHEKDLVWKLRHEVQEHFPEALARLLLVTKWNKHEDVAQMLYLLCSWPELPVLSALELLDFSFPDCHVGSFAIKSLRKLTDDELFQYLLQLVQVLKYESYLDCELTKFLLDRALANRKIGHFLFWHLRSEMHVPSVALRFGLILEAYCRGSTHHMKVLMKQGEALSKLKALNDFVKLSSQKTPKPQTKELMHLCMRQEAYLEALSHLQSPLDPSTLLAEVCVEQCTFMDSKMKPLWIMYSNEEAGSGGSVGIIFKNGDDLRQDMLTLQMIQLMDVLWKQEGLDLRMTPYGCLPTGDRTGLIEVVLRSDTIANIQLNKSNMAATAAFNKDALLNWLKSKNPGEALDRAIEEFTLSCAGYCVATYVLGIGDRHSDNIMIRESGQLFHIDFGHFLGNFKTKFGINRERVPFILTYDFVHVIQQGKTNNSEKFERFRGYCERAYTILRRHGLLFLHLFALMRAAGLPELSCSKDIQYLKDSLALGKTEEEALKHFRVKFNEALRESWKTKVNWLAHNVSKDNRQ

NCI-H1975 = assay: Cytotoxicity against human NCI-H1975 cells harboring PI3KCA mutation by MTT assay; type: functional, cell-based
NCI-H23 = assay: Cytotoxicity against human NCI-H23 cells harboring PTEN mutation by MTT assay; type: functional, cell-based
MDR1 (human) = assay: Efflux ratio of permeability from basolateral to apical side to apical to basolateral side of dog RRCK cells expressing human MDR1; type: ADME, cell-based, Canis lupus familiaris, MDCKII-LE
[6] = Metabolic stability in mouse liver microsomes assessed as extraction ratio; type: ADME, Microsome; conditions: read-out: ERH
CYP2C9 = CYP2C9 (Homo sapiens, UniProt P11712); assay: Inhibition of CYP2C9 at 3 uM; type: ADME
CYP2D6 = CYP2D6 (Homo sapiens, UniProt P10635); assay: Inhibition of CYP2D6 at 3 uM; type: ADME
[7] = Metabolic stability in rat liver microsomes assessed as extraction ratio; type: ADME, Microsome; conditions: read-out: ERH
CYP3A4 = CYP3A4 (Homo sapiens, UniProt P08684); assay: Inhibition of CYP3A4 at 3 uM; type: ADME
CYP1A2 = biological target: T4, CYP1A2 (Homo sapiens, UniProt P05177); assay: Inhibition of CYP1A2 at 3 uM; type: ADME
T4 sequence (P05177 whole entry): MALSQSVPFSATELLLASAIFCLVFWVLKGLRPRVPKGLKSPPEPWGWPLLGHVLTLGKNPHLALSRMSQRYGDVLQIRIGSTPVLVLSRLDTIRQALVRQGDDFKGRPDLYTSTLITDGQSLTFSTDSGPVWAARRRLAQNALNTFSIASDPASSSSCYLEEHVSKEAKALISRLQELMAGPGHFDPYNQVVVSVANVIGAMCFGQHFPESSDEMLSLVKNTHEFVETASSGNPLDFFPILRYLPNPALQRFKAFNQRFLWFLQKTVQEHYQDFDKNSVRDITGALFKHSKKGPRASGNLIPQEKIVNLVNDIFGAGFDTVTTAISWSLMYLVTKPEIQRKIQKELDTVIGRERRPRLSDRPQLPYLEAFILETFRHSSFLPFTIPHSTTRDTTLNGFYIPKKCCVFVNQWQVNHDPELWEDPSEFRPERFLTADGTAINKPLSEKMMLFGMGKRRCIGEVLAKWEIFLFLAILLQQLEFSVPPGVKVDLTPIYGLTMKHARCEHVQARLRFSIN

[8] = Drug excretion in bile duct cannulated rat bile; type: ADME; conditions: read-out: Drug excretion
[9] = Drug excretion in bile duct cannulated rat urine; type: ADME; conditions: read-out: Drug excretion
[10] = biological target: T2, Serine/threonine-protein kinase mTOR; assay: Inhibition of mTOR at 1 uM

T1 sequence (P42336 whole entry, canonical isoform): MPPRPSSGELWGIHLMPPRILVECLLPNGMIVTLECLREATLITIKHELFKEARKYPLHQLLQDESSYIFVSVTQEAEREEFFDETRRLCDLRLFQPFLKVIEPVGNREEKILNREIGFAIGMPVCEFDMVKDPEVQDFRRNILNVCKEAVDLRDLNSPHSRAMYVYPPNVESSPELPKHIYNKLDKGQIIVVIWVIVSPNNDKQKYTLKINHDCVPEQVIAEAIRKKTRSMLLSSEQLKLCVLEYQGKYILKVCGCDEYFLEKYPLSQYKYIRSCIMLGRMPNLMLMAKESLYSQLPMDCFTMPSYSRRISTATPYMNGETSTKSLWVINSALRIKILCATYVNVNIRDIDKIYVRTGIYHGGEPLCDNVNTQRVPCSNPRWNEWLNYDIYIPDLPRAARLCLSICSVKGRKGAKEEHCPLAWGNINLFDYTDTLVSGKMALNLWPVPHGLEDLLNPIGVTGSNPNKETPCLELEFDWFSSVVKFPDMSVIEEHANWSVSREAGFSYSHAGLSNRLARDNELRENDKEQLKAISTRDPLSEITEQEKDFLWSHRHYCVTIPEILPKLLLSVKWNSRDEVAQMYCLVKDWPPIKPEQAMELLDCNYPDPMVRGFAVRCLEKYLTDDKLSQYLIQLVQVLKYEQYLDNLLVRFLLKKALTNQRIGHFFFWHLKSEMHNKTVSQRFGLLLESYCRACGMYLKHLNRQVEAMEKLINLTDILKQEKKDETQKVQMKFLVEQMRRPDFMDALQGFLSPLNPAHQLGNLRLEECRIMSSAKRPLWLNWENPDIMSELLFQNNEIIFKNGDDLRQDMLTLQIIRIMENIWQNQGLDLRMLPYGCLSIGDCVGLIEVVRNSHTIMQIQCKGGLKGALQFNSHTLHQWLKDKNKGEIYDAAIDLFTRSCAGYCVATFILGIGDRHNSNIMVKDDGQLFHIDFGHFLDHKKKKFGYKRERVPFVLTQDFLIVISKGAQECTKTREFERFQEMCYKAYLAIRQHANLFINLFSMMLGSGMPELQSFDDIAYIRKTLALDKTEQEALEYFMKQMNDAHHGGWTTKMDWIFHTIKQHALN
CYP2D6, sequence (P10635 whole entry): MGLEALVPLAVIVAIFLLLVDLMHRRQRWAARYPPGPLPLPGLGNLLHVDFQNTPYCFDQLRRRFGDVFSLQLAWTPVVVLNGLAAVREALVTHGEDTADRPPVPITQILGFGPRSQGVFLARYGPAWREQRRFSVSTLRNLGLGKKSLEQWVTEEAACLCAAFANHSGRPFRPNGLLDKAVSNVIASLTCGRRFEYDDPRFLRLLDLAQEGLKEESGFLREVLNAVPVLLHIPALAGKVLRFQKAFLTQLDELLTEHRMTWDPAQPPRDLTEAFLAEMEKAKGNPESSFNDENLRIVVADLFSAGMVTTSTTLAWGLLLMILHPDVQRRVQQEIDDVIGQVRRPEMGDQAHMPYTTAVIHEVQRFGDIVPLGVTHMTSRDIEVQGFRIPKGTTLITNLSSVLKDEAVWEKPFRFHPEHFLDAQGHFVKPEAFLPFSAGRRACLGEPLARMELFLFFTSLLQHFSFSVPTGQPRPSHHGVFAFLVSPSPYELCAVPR
CYP3A4, sequence (P08684 whole entry): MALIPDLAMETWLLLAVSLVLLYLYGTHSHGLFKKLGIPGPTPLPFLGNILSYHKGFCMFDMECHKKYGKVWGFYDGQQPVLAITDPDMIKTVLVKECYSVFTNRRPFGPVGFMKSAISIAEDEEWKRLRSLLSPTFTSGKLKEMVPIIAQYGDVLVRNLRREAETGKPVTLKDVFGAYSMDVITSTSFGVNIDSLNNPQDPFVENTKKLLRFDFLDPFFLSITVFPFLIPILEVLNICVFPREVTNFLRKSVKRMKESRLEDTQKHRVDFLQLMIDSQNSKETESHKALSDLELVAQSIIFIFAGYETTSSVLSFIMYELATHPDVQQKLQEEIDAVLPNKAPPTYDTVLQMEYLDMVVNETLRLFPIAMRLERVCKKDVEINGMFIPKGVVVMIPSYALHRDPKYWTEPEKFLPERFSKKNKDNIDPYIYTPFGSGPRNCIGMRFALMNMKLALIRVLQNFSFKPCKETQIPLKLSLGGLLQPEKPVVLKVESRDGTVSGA
CYP2C9, sequence (P11712 whole entry): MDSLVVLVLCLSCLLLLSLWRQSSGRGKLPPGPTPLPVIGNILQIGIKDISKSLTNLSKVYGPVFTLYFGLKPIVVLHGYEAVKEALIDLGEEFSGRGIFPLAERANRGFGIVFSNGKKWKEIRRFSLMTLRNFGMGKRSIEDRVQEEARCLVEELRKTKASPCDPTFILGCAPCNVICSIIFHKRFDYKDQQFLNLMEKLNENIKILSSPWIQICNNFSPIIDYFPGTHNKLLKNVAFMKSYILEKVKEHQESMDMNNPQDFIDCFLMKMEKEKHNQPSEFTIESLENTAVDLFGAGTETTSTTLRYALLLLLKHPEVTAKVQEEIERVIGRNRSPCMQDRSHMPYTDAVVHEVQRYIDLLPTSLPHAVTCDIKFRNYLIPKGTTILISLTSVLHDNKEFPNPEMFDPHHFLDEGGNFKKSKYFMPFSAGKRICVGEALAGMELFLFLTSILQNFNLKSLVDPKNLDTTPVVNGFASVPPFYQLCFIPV

Compound: N#Cc1c(N2CCOCC2)sc(-c2nc[nH]n2)c1-c1ccc(Cl)cc1
- IC50 [1]: 73 nM
- Ki [2]: 434 nM
- Ki [3]: 1.7 nM
- hepatic extraction ratio [4]: 0.3

Compound: N#Cc1c(N2CCOCC2)sc(-c2cn[nH]c2)c1-c1ccc(Cl)cc1
- Ki [3]: 175 nM

Compound: N#Cc1c(N2CCOCC2)sc(-c2ncn[nH]2)c1-c1ccc(Cl)cc1Cl
- Activity (NCI-H1650): Active
- Activity (NCI-H460): Active
- inhibition [5]: Active
- Activity (NCI-H1975): Active
- Activity (NCI-H23): Active

Compound: N#Cc1c(N2CCOCC2)sc(-c2nnc[nH]2)c1-c1ccc(Cl)cc1Cl
- IC50 [1]: 35 nM
- Ki [2]: 2470 nM
- efflux ratio (MDR1 (human)): 2.56
- hepatic extraction ratio [6]: 0.88
- inhibition at 3 µM (CYP2C9): < 30%
- inhibition at 3 µM (CYP2D6): < 30%
- hepatic extraction ratio [7]: 0.89
- Ki [3]: 0.35 nM
- inhibition at 3 µM (CYP3A4): < 30%
- inhibition at 3 µM (CYP1A2): < 30%
- hepatic extraction ratio [4]: 0.3
- dose excreted [8]: < 1%
- dose excreted [9]: < 1%

Compound: Cc1nnc(-c2sc(N3CCOCC3)c(C#N)c2-c2ccc(Cl)cc2)o1
- Ki [3]: 1280 nM

Compound: N#Cc1ccc(-c2c(-c3nnc[nH]3)sc(N3CCOCC3)c2C#N)c(F)c1
- IC50 [1]: 79 nM
- Ki [2]: 1440 nM
- efflux ratio (MDR1 (human)): 2.6
- hepatic extraction ratio [6]: 0.639
- hepatic extraction ratio [7]: 0.529
- Ki [3]: 0.6 nM
- hepatic extraction ratio [4]: 0.35

Compound: N#Cc1c(N2CCOCC2)sc(C(N)=O)c1-c1ccc(Cl)cc1
- IC50 [1]: 760 nM
- Ki [3]: 13 nM
- inhibition [10]: 47%

Compound: N#Cc1c(N2CCOCC2)sc(C(=O)O)c1-c1ccc(Cl)cc1
- Ki [3]: 230 nM

Compound: N#Cc1ccc(-c2c(-c3ncn[nH]3)sc(N3CCOCC3)c2C#N)c(F)c1
- inhibition [5]: Active

Compound: N#Cc1c(N2CCOCC2)sc(-c2cc[nH]n2)c1-c1ccc(Cl)cc1
- Ki [3]: 1.8 nM
- hepatic extraction ratio [4]: 0.7

Compound: N#Cc1c(N2CCOCC2)sc(-c2cn[nH]n2)c1-c1ccc(Cl)cc1
- Ki [3]: 3 nM
- hepatic extraction ratio [4]: 0.7
